From PubChem BioAssay AID1496 (Sanford-Burnham Center for Chemical Genomics, 2009) come the findings set out here.

SMILES strings stand for the structures. Screen size: about 220,000 compounds; about 990 (0.45%) were called active. The entries come from a sample that favours actives as a whole. Unmarked numbers belong to inactive results.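 How the source made its calls: active means inhibition over about 50% at 20 µM in the single-dose screen (limit read from the data); inactive means the rest.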

Sequence of Runt-related transcription factor 1 (Homo sapiens) + Core-binding factor subunit beta (Homo sapiens) (Q01196 whole entry, looked up, the tested form may be a part): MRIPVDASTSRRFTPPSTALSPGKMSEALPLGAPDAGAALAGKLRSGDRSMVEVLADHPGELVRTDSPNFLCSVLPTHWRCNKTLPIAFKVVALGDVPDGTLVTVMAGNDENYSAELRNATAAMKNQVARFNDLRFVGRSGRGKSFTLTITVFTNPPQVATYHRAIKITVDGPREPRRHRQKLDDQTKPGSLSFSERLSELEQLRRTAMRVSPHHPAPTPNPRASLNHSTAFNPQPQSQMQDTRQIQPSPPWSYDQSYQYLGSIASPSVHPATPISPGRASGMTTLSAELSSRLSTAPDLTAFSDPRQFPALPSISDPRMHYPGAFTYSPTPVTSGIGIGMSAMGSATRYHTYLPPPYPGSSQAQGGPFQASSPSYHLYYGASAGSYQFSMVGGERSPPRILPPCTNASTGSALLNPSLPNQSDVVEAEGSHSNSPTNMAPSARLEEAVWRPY
Sequence of Runt-related transcription factor 1 (Homo sapiens) + Core-binding factor subunit beta (Homo sapiens) (Q13951 whole entry, looked up, the tested form may be a part): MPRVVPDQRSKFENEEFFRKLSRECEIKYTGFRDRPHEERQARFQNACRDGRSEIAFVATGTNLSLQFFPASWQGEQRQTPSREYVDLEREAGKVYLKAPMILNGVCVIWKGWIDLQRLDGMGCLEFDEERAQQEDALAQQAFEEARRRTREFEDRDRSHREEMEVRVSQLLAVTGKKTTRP

The test addresses Runt-related transcription factor 1 (Homo sapiens) + Core-binding factor subunit beta (Homo sapiens) (UniProt Q01196+Q13951). Nature of the test: inhibitors of RUNX1 Runt–CBFb binding, primary screen, biochemical, FRET, Cerulean-Runt, Venus-CBFb, uHTS (AID 1496).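 Further: 0% = DMSO wells and 100% = excess unlabeled CBFb competitor control.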 The settings on record: Cerulean-Runt/Venus-CBFb FRET ratio 530/480, 1 h; at 20 µM; hits give high values. In outline: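 System: Cerulean-labeled Runt domain protein | Quantity: 100 nM of each labeled protein | Schedule: 1 h compound exposure, room temperature | Detection: Fluorescence energy transfer, 422 nm excitation, 530/480 nm emission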
For `CCCNC(=O)c1c(N)n(-c2ccc(S(N)(=O)=O)cc2)c2nc3ccccc3nc12`, the inhibition was 33%.
On to `O=C(CCN1c2ccccc2Sc2ccccc21)Nc1ccccc1`, for which the inhibition was 0.8%.
Regarding `CC(C)(C)c1ccc(C(=O)NCCn2c(N)c(C#N)c3nc4ccccc4nc32)cc1`, the inhibition was 72.8% (active).
On to `CCC(=O)c1ccc(OCC(=O)Nc2ccc3nc(C)sc3c2)cc1`, for which the inhibition is 1.3%.
On to `O=C(Nc1ccc(S(=O)(=O)Nc2nccs2)cc1)c1cc(-c2ccncc2)nc2ccccc12`, for which the inhibition is -7.7%.
Take `COc1cc(COCC(O)CN2CCN(Cc3ccc4c(c3)OCO4)CC2)cc(OC)c1OC` (stereo not given): the inhibition was -1%.
The same measure for `COCCCNC(=S)NCCNc1nc2cc(C)c(C)cc2cc1C#N`: 82.7% (active); for `O=C1c2ccccc2S(=O)(=O)N1CC(O)Cn1c2ccccc2c2ccccc21` (stereo not given): -0.7%; for `O=C(O)c1ccccc1OCc1ccccc1Cl`: 2.6%.
For `CN(C)CCCn1c(N)c(C#N)c2nc(C#N)c(C#N)nc21`, the inhibition was 42.7%.
As to `Fc1cccc(Cl)c1CSc1ccc(-c2ccco2)nn1`, the inhibition is 40.3%.
Regarding `Cc1cc(F)ccc1S(=O)(=O)Nc1ncnc2scc(-c3ccc(F)cc3)c12`, the inhibition is 66.8% (active).
As for `CCCn1c(=NC(C)=O)c(C(=O)OCC)cc2c(=O)n3ccccc3nc21`, the inhibition was 101% (active).
On to `Cc1ccc(S(=O)(=O)c2c(N)n(C)c3nc4ccccc4nc23)cc1`, for which the inhibition is 7.1%.
The value for `CCCN(c1ccc(C)cc1)c1nc(=O)c2cccnc2s1` was 0.8%.
For `CCN(CC)CCCN=C(N)N`, the inhibition was 2.2%.
The same measure for `O=S(=O)(NC(=S)Nc1ccccc1)c1ccc(F)cc1`: 26.8%.
For `C=CCSc1nnc(NC(=O)c2ccc(NC(C)=O)cc2)s1`, the inhibition is 0%.
For the compound `N=c1oc2ccccc2cc1C(=O)N/N=C/c1ccccc1`, the inhibition is -2.3%.
For the compound `N#CC1=C(N)N(c2ccccc2)C2=C(C(=O)CCC2)C1c1ccccc1` (stereo not given), the inhibition is 6.6%.
Turning to `CCOc1cccc(/C=N/N2C(=O)CSC2=S)c1O`, the inhibition is 51.1% (active).
Regarding `Oc1c(Br)cc(/C=N/NC(=S)NCC2CCCO2)cc1Br` (stereo not given), the inhibition is 0.6%.
`N#CC1=C(N)Oc2cc(O)ccc2C1C1CCCCC1` (stereo not given): the inhibition was 50.9% (active).
The same measure for `COc1ccc(/C=N/NS(=O)(=O)c2ccc(NC(C)=O)cc2)cc1`: 0.8%.
Consider `Cc1cccn2c(=O)c3cc(C#N)c(=O)n(CCCN4CCOCC4)c3nc12`, for which the inhibition is 92.6% (active).
For the compound `CCCCN1CCNC1=S`, the inhibition was 0.1%.
In the case of `O=C(Cn1c(-c2ccccn2)nc2ccccc21)NCCN1CCOCC1`, the inhibition is 0.6%.
As to `NCCCCCC(=O)N/N=C/c1ccc2nccnc2c1`, the inhibition was 0.4%.
For the compound `CCCC(=O)Nc1nnc(-c2ccccc2)o1`, the inhibition was 0.1%.
Turning to `CCN1C(=O)/C(=C\N2CCN(c3ccccc3)CC2)SC1=S`, the inhibition was -0.2%.
On to `CCOC(=O)c1ccc(NC(=O)c2nc[nH]c2C(=O)NCc2ccccc2)cc1`, for which the inhibition was 19.6%.
The value for `Cc1cccc(-n2c(N)c(C(=O)N3CCN(C)CC3)sc2=S)c1` was 55.8% (active).
Regarding `CC(/C=C/c1ccco1)=N/NC(=O)C1COc2ccccc2O1` (stereo not given), the inhibition was 2.3%.
The value for `CCCc1cc(=O)[nH]c(SCc2cc(=O)oc3c(C)c(C)ccc23)n1` was -10.5%; that for `O=c1c2cc(-c3ccccc3)sc2nc2n1N=C(c1cccs1)CS2` was -2.4%.
The value for `NC(=O)c1c(NC(=O)CSc2nc(N)cc(=O)[nH]2)sc2c1CCCC2` was 0.4%; that for `COC(=O)c1ccc(C(=O)OC)c(NC(=S)N2CCCCC2)c1` was 54% (active).
Consider `CCN(CC)CCn1c2ccc(Cl)cc2c2nc(C)sc21`, for which the inhibition was 0.5%.
Regarding `COC(=O)c1cc(NC(=O)c2ccco2)ccc1N1CCOCC1`, the inhibition was 0.9%.
On to `OC(c1nc2ccccc2[nH]1)C(O)C(O)C(O)c1nc2ccccc2[nH]1` (stereo not given), for which the inhibition is -0.4%.
For `COC(=O)c1noc(C)c1-c1ccnn1C(=O)c1ccc(Cl)cc1`, the inhibition was 0%.
For `CCc1nc(NCCO)c(C#N)c2c1CCCC2`, the inhibition was -0.2%.
Take `CCNc1nc(NCC)nc(N/N=C/c2ccc(O)c(OC)c2)n1`: the inhibition is 10%.
For the compound `COc1ccc2oc(=O)c(C(=O)O)cc2c1`, the inhibition is 3.3%.
Consider `O=C(NCc1ccco1)c1cccn2c(=O)c3c4c(sc3nc12)CCCC4`, for which the inhibition was 12.3%.
`CCCS(=O)(=O)N1CCCC(C(=O)NCc2ccco2)C1` (stereo not given): the inhibition is 71.8% (active).
The same measure for `CCn1c(=N)c(S(=O)(=O)c2ccc(F)cc2)cc2c(=O)n3ccccc3nc21`: 10.5%; for `CCOc1ccc(-c2nc(N)ncc2-c2ccccc2OC)c(O)c1`: -2.9%.
The value for `CCCN1C2=C(C(=O)CCC2)C(c2ccc(O)c(Br)c2)C2=C1CCCC2=O` was 53.1% (active).
With `CN(C)S(=O)(=O)c1ccc(Cl)c(NC(=O)COC(=O)CC(NC(N)=O)c2ccc(Cl)cc2)c1` (stereo not given), the inhibition is -1.9%.
With `COc1ccc(C2C(C#N)=C(N)Oc3cc(N)ccc32)cc1OC` (stereo not given), the inhibition was 77.7% (active).
Consider `COc1cccc(Nc2nc(N)c([N+](=O)[O-])c(NCc3ccco3)n2)c1`, for which the inhibition is 0.2%.
The value for `CCCC(=O)N1c2ccccc2NC2=C(C(=O)CCC2)C1c1ccc(F)cc1` (stereo not given) was -0.4%; that for `CCn1c(=N)c(C(=O)NCCCOC)cc2c(=O)n3cccc(C)c3nc21` was 19.3%; that for `COC(=O)Cc1cc(=O)oc2c(C)c(O)ccc12` was 19.3%.
Consider `CCOC(=O)Cc1csc(NC(=O)COc2ccc3c(C)cc(=O)oc3c2)n1`, for which the inhibition is 1.8%.
The value for `CCc1ccnc(NS(=O)(=O)c2ccc3c(c2)OCCO3)c1` was 2.3%; that for `CC1CCN(c2c(NCc3ccc(C(=O)NCc4ccccc4)cc3)c(=O)c2=O)CC1` was 0.6%; that for `CCOc1ccccc1C1C(C(=O)OC)=CN(C)C=C1C(=O)OC` was 9.9%.
Turning to `Cc1cc2nc3c(=O)n(Cc4ccccc4)c(=O)[nH]c3nc2cc1N`, the inhibition is -281%.
For `CCC(C)(C)NC(=O)C(c1ccc(O)cc1)N(C(=O)Cn1nnc2ccccc21)c1ccc(NC(C)=O)cc1` (stereo not given), the inhibition was 0.4%.
As to `Cc1ccc(S(=O)(=O)N(C)C)cc1NC(=O)COC(=O)C1COc2ccccc2O1` (stereo not given), the inhibition is -0.2%.
For `Cc1cc(C)n(CC(C)NCc2c(C(=O)N3CCOCC3)nc3c(C)cccn23)n1` (stereo not given), the inhibition is 0.6%.
The same measure for `CC(C)C[C@H](CO)Nc1nc(N(C)c2cccc(Cl)c2)c2ncn(C(C)C)c2n1`: -4.6%; for `CC(C)(C)c1nnc(NC(=O)C2c3ccccc3Oc3ccccc32)s1`: 21%; for `CCOc1cccc(/C=N/NC(=S)NCCN2CCOCC2)c1O`: -15.6%.
`CCOC(=O)c1ccc(NC(=O)c2nc[nH]c2C(=O)N[C@@H](CCCCNC(=O)OC(C)(C)C)C(=O)OC(C)(C)C)cc1`: the inhibition is -5.6%.
Regarding `COCCCNC(=S)NC(=O)c1ccc([N+](=O)[O-])cc1`, the inhibition was 4.5%.
As for `O=c1oc2c(CN3CCCCC3)c(O)ccc2c2c1CCCCC2`, the inhibition is 72.8% (active).
On to `COc1cccc2sc(NNC(=O)c3nc4ccccc4s3)nc12`, for which the inhibition is 32.7%.
As for `Cc1ccc(-n2c(N)c(C(=O)N3CCOCC3)sc2=S)c(C)c1`, the inhibition is 40.6%.
Consider `Cc1ccc2c(CSc3nncs3)cc(=O)oc2c1`, for which the inhibition was 3.7%.
As for `COC(=O)c1cc(NC(=O)c2cc(C(C)(C)C)nn2Cc2cccc(C)c2)ccc1N1CCOCC1`, the inhibition is -4%.
Turning to `CCCCN(CCCC)CC(O)Cn1c2ccccc2c(=O)c2ccccc21` (stereo not given), the inhibition was 80.3% (active).
`Cc1ccc(C(=O)OC(C)CN2CCOCC2)cc1` (stereo not given): the inhibition was 1.3%.
For the compound `CC(=O)Nc1cc2ccc(OC(C)=O)cc2oc1=O`, the inhibition was 86.5% (active).
On to `Cn1c(CC2Sc3ccccc3NC2=O)nnc1SCC(=O)c1ccc(Cl)cc1` (stereo not given), for which the inhibition is 1.9%.
Consider `CC(=O)c1sc(NC(=O)CCCOc2ccccc2C)nc1C`, for which the inhibition is 0.4%.
Turning to `O=C(/C=C/c1ccc2c(c1)OCCO2)c1ccc(O)cc1`, the inhibition is -2.3%.
Take `O=C(O)/C=C/c1ccc2c(c1)OCCO2`: the inhibition was 1.9%.
Turning to `Cn1c(C(=O)O)ccc1S(=O)(=O)N(Cc1ccccc1)Cc1ccccc1`, the inhibition was 0.9%.
The value for `Cc1cc(C)c2c3c(sc2n1)C(c1ccccc1)C(C#N)=C(N)O3` (stereo not given) was 66.6% (active); that for `CCOc1ccc2nc(N3CCCN(C(=O)Nc4ccccc4C)CC3)c(C#N)cc2c1` was 29.2%.
For `Cc1cc(Nc2ccc(Cl)cc2)nc(N2CCOCC2)n1`, the inhibition was 0.3%.
The value for `COC(=O)C1=CN(C)C=C(C(=O)OC)C1c1ccc(Cl)cc1Cl` was 110% (active).
For `COc1c(O)ccc2c1CN1CCc3cc4c(cc3C1C2)OCO4` (stereo not given), the inhibition is 66.6% (active).
The same measure for `Cc1ccc(/C=C(\C#N)C(=O)Nc2cccc3ncccc23)o1`: 125% (active); for `COCCCn1c(CCC(=O)O)ccc1-c1ccc(F)cc1`: 3.3%.
As for `O=[N+]([O-])c1cccc(-c2nnc3c4ccccc4c4ccccc4n23)c1`, the inhibition was 4.4%.
`CCOc1ccc(C(=O)NCCCN2CCCC2=O)cc1`: the inhibition was 1%.
Take `COc1ccc(CNC(=O)C(Cc2ccccc2)n2cccc2)cc1` (stereo not given): the inhibition is 1.1%.
For the compound `Cc1ccc(C(=O)Nc2cccc3ncccc23)cc1[N+](=O)[O-]`, the inhibition was -0.8%.
Consider `COc1ccc(/C=C2\N=C3CCCN3C2=O)cc1`, for which the inhibition is 1.1%.
As for `COc1ccc(C2/C=C\CN(CC(C)C)CC(=O)N2Cc2ccc(F)cc2)cc1` (stereo not given), the inhibition was 0%.
For the compound `O=C1CCCCC1C(=O)c1ccccc1` (stereo not given), the inhibition is 1.7%.
